# Assay results: ChEMBL document CHEMBL1671761, “Preclinical characterization of BI 201335, a C-terminal carboxylic acid inhibitor of the hepatitis C virus NS3-NS4A protease” (Antimicrob Agents Chemother, 2010)
# How the values were obtained:
# Rattus norvegicus [1] = species on record: Rattus norvegicus; experiment: Inhibition of rat 5-HT1 receptor at 10 uM
# [2] = biological target: Angiotensin-converting enzyme (Homo sapiens) (UniProt P12821); experiment: Inhibition of human ACE at 10 uM
# [3] = biological target: Alpha-2A adrenergic receptor (Rattus norvegicus) (UniProt P22909); experiment: Inhibition of rat adrenergic receptor Alpha-2 at 10 uM
# [4] = biological target: Alpha-1A adrenergic receptor (Rattus norvegicus) (UniProt P43140); experiment: Inhibition of rat adrenergic receptor Alpha-1at 10 uM
# Alpha-1A adrenergic receptor (Rattus norvegicus), sequence (P43140 whole entry): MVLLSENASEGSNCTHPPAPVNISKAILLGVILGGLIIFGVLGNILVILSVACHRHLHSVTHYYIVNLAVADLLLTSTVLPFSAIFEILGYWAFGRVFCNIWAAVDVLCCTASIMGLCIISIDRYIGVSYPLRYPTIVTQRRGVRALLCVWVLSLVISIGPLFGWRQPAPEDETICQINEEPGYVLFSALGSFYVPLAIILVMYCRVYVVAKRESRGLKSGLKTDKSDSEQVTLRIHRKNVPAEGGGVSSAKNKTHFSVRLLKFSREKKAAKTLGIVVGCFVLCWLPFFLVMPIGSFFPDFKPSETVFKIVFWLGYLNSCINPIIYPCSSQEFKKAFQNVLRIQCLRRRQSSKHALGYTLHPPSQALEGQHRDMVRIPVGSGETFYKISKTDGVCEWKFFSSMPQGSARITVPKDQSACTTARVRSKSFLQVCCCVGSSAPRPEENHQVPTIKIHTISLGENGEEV
# [5] = biological target: Adenosine receptor A1 (Homo sapiens) (UniProt P30542); experiment: Inhibition of human adenosine A1 receptor at 10 uM
# Adenosine receptor A1 (Homo sapiens), sequence (P30542 whole entry): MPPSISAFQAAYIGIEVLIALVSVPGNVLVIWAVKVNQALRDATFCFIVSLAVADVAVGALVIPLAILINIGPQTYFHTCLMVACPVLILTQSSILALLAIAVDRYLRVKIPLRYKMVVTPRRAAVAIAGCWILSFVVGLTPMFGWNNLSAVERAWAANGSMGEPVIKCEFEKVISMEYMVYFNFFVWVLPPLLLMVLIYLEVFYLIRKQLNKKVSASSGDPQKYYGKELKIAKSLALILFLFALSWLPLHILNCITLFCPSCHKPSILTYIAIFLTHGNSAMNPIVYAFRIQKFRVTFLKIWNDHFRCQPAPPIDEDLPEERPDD
# [6] = biological target: Adenosine receptor A2a (Homo sapiens) (UniProt P29274); experiment: Inhibition of human adenosine A2A receptor at 10 uM
# Adenosine receptor A2a (Homo sapiens), sequence (P29274 whole entry): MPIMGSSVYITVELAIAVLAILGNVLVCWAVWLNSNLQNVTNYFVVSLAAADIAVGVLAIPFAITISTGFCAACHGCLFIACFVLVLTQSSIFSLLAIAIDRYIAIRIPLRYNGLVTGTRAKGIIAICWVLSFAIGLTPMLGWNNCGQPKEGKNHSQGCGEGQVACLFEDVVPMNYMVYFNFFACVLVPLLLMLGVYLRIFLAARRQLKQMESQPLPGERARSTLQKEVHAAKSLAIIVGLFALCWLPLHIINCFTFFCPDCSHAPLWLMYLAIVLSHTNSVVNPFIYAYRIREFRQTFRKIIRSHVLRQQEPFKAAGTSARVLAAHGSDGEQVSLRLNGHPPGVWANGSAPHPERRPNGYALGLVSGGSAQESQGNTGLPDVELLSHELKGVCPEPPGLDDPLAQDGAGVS
# [7] = biological target: Protein kinase C (PKC) (Rattus norvegicus) (UniProt P05696+P68403+P09216+P63319+P09215+Q64617+Q9WTQ0+P09217); experiment: Inhibition of rat PKC at 10 uM
# [8] = biological target: Nitric oxide synthase 3 (Rattus norvegicus) (UniProt Q62600); experiment: Inhibition of rat cNOS at 10 uM
# [9] = biological target: Nitric oxide synthase, inducible (Mus musculus) (UniProt P29477); experiment: Inhibition of mouse iNOS at 10 uM
# Hepatitis C virus = experiment: Inhibition of HCV 1b NS3/4A protease; parameters: species or system Hepatitis C virus subtype 1b; conditions: read-out: Ki(app)
# Procedure, shortened: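 Full-length NS3 coexpressed with the 54-residue NS4A, 0.5 nM (2.5 nM for genotype 1a). Substrate was 5 μM anthranilyl-DDIVPAbu[C(O)-O]AMY(3-NO2)TW-OH in 50 mM Tris pH 8.0, 0.25 M citrate, 0.01% dodecylmaltoside, 1 mM TCEP, 5% DMSO. Run at 23°C for 60-70 min, stopped with MES pH 5.8, read by product fluorescence. IC50 converted to apparent Ki via IC50=Ki(1+[S]/Km). Mean ± SD, ≥3 experiments.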
# [10] = Cmax in monkey at 5 mg/kg, po; type: ADME, organism-based, Macaca mulatta; parameters: dose 5 mg/kg, route oral; conditions: rhesus monkey, in vivo
# Procedure, shortened: (§1)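 Single oral dose of 5 mg/kg in 0.5% Methocel with 0.3% Tween 80 (10 ml/kg) to fasted male animals: Sprague-Dawley rats (275-300 g, overnight fast with 10% dextrose water), rhesus monkeys, beagle dogs. Rat blood from cannulated carotid at 0-8 h, pooled from 3 rats per time point; monkey/dog n=3. Plasma solid-phase extracted, LC-MS/MS at m/z 869.3; noncompartmental analysis.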
# [11] = Tmax in rat at 5 mg/kg, po; type: ADME, organism-based; parameters: dose 5 mg/kg, route oral; conditions: in vivo
# Procedure, shortened: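 Male Sprague-Dawley rats (275-300 g), fasted overnight with 10% dextrose water. Single oral dose in 0.5% Methocel/0.3% Tween 80 at 10 ml/kg. Carotid-cannula blood taken 0-8 h, with plasma from 3 rats pooled per time point. Solid-phase extraction, then LC-MS/MS at m/z 869.3 (LOQ 10 nM). Noncompartmental analysis.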
# [12] = AUC in rat at 5 mg/kg, po; type: ADME, organism-based; parameters: dose 5 mg/kg, route oral; conditions: plasma; procedure, shortened: as §1
# [13] = AUC in dog at 5 mg/kg, po; type: ADME, organism-based, Canis lupus familiaris; parameters: dose 5 mg/kg, route oral; conditions: plasma; procedure, shortened: as §1
# [14] = AUC (0 to infinity) in rat at 5 mg/kg, po; type: ADME, organism-based; parameters: time infinity, dose 5 mg/kg, route oral; conditions: plasma; procedure, shortened: as §1
# [15] = AUC (0 to infinity) in monkey at 5 mg/kg, po; type: ADME, organism-based, Macaca mulatta; parameters: time infinity, dose 5 mg/kg, route oral; conditions: rhesus monkey, plasma; procedure, shortened: as §1
# Caspase-2 (Homo sapiens) = Caspase-2 (Homo sapiens) (UniProt P42575); experiment: Inhibition of human caspase-2 at 10 uM
# Cathepsin B = Cathepsin B (Homo sapiens, UniProt P07858); experiment: Inhibition of human cathepsin B at 10 uM
# Cathepsin C (Bos taurus) = Cathepsin C (Bos taurus) (UniProt Q864S1); experiment: Inhibition of bovine cathepsin C at 10 uM
# Chymase (Homo sapiens) = Chymase (Homo sapiens) (UniProt P23946); experiment: Inhibition of human chymase at 10 uM
# Chymase (Homo sapiens), sequence (P23946 whole entry): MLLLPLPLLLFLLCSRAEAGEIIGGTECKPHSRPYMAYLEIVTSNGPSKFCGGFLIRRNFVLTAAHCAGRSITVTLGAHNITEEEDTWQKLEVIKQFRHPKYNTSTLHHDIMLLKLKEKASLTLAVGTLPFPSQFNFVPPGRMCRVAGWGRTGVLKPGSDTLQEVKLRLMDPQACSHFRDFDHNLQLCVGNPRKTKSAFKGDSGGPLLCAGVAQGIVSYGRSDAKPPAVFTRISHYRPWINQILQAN
# Homo sapiens [16] = species on record: Homo sapiens; experiment: Inhibition of human chymotrypsin at 10 uM
# [17] = biological target: Plasma kallikrein (Homo sapiens) (UniProt P03952); experiment: Inhibition of human kallikrein at 10 uM
# [18] = biological target: Interstitial collagenase (Homo sapiens) (UniProt P03956); experiment: Inhibition of human MMP-1 at 10 uM
# [19] = biological target: Stromelysin-1 (Homo sapiens) (UniProt P08254); experiment: Inhibition of human MMP-3 at 10 uM
# [20] = biological target: Collagenase 3 (Homo sapiens) (UniProt P45452); experiment: Inhibition of human MMP-13 at 10 uM
# [21] = biological target: Matrix metalloproteinase-14 (Homo sapiens) (UniProt P50281); experiment: Inhibition of human MMP-14 at 10 uM
# [22] = biological target: Prothrombin (Homo sapiens) (UniProt P00734); experiment: Inhibition of human thrombin at 10 uM
# [23] = biological target: Tissue-type plasminogen activator (Homo sapiens) (UniProt P00750); experiment: Inhibition of human tPA at 10 uM
# [24] = biological target: Sterol O-acyltransferase 2 (Rattus norvegicus) (UniProt Q7TQM4); experiment: Inhibition of rat hapatic, acyl coA cholesterol acetyltransferase at 10 uM
# Sterol O-acyltransferase 2 (Rattus norvegicus), sequence (Q7TQM4 whole entry): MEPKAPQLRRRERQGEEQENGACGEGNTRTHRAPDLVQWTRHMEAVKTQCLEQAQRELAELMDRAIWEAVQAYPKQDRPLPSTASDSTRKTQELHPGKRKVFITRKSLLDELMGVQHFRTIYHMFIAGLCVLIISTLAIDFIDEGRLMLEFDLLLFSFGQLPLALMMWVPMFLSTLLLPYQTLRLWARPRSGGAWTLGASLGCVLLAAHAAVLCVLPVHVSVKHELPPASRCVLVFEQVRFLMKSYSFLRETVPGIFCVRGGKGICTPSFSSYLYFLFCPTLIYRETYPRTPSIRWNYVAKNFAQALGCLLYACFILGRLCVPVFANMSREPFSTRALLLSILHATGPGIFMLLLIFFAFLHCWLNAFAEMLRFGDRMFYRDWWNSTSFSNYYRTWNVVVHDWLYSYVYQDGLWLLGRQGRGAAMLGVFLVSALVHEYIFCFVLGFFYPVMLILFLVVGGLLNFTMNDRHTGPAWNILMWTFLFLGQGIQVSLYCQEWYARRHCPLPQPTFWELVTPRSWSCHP
# [25] = biological target: D(2) dopamine receptor (Homo sapiens) (UniProt P14416); experiment: Inhibition of human dopamine receptor 2L at 10 uM
# [26] = biological target: D(3) dopamine receptor (Homo sapiens) (UniProt P35462); experiment: Inhibition of human dopamine receptor 3 at 10 uM
# [27] = biological target: D(1B) dopamine receptor (Homo sapiens) (UniProt P21918); experiment: Inhibition of human dopamine receptor 5 at 10 uM
# [28] = biological target: Glutamate receptor ionotropic, delta-1 (Rattus norvegicus) (UniProt Q62640); experiment: Inhibition of rat glutamate receptor at 10 uM
# Rattus norvegicus [29] = species on record: Rattus norvegicus; experiment: Inhibition of rat glycine receptor at 10 uM
# [30] = biological target: Inositol 1,4,5-trisphosphate-gated calcium channel ITPR1 (Rattus norvegicus) (UniProt P29994); experiment: Inhibition of rat IP3 receptor at 10 uM
# Inositol 1,4,5-trisphosphate-gated calcium channel ITPR1 (Rattus norvegicus), sequence (P29994 whole entry, looked up): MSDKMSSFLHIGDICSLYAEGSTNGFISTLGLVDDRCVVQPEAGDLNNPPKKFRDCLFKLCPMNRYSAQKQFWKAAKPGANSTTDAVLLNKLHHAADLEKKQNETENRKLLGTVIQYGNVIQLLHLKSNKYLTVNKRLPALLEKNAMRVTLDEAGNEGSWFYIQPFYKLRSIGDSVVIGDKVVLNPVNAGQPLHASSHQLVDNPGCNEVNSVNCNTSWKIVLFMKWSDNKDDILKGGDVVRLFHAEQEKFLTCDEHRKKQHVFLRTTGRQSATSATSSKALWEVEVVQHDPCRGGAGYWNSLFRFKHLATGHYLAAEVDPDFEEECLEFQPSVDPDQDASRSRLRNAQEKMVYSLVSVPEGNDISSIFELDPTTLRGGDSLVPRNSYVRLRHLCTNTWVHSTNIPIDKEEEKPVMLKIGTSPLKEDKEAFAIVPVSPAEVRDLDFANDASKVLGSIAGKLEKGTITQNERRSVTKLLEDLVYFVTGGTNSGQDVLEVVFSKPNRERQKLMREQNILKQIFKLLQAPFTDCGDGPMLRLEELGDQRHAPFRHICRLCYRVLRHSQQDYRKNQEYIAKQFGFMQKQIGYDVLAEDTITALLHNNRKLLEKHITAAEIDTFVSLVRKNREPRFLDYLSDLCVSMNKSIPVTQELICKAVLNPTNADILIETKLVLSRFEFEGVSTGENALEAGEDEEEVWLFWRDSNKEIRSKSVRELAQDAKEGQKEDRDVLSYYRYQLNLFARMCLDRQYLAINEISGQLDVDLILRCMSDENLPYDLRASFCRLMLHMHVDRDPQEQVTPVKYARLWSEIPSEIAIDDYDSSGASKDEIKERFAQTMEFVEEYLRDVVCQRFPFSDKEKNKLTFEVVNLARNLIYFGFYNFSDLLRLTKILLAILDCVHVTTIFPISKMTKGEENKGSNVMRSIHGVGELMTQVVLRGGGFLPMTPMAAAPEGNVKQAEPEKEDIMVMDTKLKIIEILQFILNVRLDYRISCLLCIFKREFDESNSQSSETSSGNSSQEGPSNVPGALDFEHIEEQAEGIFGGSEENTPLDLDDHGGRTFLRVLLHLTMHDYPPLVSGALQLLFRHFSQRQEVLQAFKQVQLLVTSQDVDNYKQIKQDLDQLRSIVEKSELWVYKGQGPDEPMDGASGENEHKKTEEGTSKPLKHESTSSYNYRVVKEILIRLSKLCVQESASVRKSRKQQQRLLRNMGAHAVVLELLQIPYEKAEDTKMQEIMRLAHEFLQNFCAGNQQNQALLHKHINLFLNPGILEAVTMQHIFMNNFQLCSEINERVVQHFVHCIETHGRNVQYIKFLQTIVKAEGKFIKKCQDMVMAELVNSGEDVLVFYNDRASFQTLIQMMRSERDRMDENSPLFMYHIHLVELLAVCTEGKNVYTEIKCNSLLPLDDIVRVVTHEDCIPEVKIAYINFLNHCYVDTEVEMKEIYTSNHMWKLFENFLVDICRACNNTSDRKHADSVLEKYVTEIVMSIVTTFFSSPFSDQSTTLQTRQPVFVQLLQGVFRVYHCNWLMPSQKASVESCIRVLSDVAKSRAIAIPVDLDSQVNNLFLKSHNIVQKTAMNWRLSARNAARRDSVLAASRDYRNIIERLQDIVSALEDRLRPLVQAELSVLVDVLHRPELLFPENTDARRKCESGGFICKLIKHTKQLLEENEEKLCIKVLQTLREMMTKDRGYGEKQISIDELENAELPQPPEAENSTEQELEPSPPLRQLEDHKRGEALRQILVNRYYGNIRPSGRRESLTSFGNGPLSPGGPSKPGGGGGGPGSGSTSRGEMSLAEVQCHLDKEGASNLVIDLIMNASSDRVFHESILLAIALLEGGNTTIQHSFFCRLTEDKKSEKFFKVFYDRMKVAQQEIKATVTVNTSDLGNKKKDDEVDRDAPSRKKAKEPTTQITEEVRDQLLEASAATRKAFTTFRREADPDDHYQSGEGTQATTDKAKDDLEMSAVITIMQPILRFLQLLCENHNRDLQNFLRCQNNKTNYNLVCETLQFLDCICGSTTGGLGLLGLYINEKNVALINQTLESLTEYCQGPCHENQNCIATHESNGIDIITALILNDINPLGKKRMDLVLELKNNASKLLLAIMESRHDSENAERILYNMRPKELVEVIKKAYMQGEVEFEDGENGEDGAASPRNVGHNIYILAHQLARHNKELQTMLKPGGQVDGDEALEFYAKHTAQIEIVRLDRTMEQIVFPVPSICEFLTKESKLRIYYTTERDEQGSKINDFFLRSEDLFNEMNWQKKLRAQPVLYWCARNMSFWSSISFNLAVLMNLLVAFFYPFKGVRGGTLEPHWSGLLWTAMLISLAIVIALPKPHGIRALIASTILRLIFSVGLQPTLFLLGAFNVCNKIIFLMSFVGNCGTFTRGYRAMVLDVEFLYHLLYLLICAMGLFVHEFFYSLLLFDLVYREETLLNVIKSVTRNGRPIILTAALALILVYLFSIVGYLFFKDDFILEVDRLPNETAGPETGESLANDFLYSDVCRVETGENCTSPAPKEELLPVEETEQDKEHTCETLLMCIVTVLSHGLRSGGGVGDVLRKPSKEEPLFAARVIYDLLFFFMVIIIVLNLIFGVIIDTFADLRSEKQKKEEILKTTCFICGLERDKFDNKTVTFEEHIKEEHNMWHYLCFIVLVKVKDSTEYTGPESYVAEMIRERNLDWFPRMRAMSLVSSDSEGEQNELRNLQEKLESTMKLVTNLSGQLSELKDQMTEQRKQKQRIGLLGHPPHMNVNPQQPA
# Rattus norvegicus [31] = species on record: Rattus norvegicus; experiment: Inhibition of rat opiate receptor at 10 uM
# Rattus norvegicus [32] = species on record: Rattus norvegicus; experiment: Inhibition of rat potassium channel-A at 10 uM
# Rattus norvegicus [33] = species on record: Rattus norvegicus; experiment: Inhibition of rat potassium channel-V at 10 uM
# [34] = biological target: Thromboxane A2 receptor (Homo sapiens) (UniProt P21731); experiment: Inhibition of human Thromboxane A2 receptor at 10 uM
# Thromboxane A2 receptor (Homo sapiens), sequence (P21731 whole entry): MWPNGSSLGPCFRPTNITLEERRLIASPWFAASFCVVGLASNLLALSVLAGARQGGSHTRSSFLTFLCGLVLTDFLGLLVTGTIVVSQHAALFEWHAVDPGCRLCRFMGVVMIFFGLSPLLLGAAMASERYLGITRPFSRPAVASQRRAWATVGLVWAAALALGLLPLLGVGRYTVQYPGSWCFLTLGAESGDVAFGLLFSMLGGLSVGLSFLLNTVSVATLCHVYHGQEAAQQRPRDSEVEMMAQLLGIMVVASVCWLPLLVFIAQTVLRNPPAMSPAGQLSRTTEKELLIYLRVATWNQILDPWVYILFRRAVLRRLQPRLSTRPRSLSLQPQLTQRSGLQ
# Rattus norvegicus [35] = species on record: Rattus norvegicus; experiment: Inhibition of rat 5-HT3 receptor at 10 uM
# [36] = biological target: 5-hydroxytryptamine receptor 4 (Cavia porcellus) (UniProt O70528); experiment: Inhibition of guinea pig 5-HT4 receptor at 10 uM
# [37] = biological target: 5-hydroxytryptamine receptor 6 (Homo sapiens) (UniProt P50406); experiment: Inhibition of human 5-HT6 receptor at 10 uM
# Homo sapiens [38] = species on record: Homo sapiens; experiment: Inhibition of human dopamine receptor 4.7 at 10 uM
# Homo sapiens [39] = species on record: Homo sapiens; experiment: Inhibition of human endothelin-converting enzyme at 10 uM by cerep assay
# [40] = biological target: Neprilysin (Homo sapiens) (UniProt P08473); experiment: Inhibition of human neutral endopeptidase from HUV-EC-C cells at 10 uM by fluorimetry
compound,measurement,setting,value
C=C[C@@H]1C[C@]1(NC(=O)[C@@H]1C[C@@H](Oc2cc(-c3csc(NC(=O)C(C)C)n3)nc3c(Br)c(OC)ccc23)CN1C(=O)[C@@H](NC(=O)OC1CCCC1)C(C)(C)C)C(=O)O,inhibition,Rattus norvegicus [1],10%
same,inhibition,[2],5%
same,inhibition,[3],18%
same,inhibition,[4],4%
same,inhibition,[5],2%
same,inhibition,[6],23%
same,inhibition,[7],15%
same,inhibition,[8],7%
same,inhibition,[9],0%
same,Ki,Hepatitis C virus,2.8 nM
same,Cmax,[10],2000 nM
same,Tmax,[11],1.5 h
same,AUC,[12],1.55 µM·h
same,AUC,[13],13 µM·h
same,AUC(0-inf),[14],1.63 µM·h
same,AUC(0-inf),[15],8.3 µM·h
same,inhibition,Caspase-2 (Homo sapiens),5%
same,inhibition,Cathepsin B,22%
same,inhibition,Cathepsin C (Bos taurus),1%
same,inhibition,Chymase (Homo sapiens),11%
same,inhibition,Homo sapiens [16],0%
same,inhibition,[17],0%
same,inhibition,[18],19%
same,inhibition,[19],11%
same,inhibition,[20],5%
same,inhibition,[21],3%
same,inhibition,[22],9%
same,inhibition,[23],2%
same,inhibition,[24],78%
same,inhibition,[25],1%
same,inhibition,[26],4%
same,inhibition,[27],11%
same,inhibition,[28],38%
same,inhibition,Rattus norvegicus [29],6%
same,inhibition,[30],0%
same,inhibition,Rattus norvegicus [31],26%
same,inhibition,Rattus norvegicus [32],10%
same,inhibition,Rattus norvegicus [33],7%
same,inhibition,[34],47%
same,inhibition,Rattus norvegicus [35],7%
same,inhibition,[36],18%
same,inhibition,[37],22%
same,inhibition,Homo sapiens [38],0%
same,inhibition,Homo sapiens [39],11%
same,inhibition,[40],14%
